Yeast life ext: compounds extending yeast replicative lifespan, primary screen, S. cerevisiae, OD615. S. cerevisiae growth with nicotinamide; deaD strain in restrictive glucose medium. inhibition of the nicotinamide effect, % at 10 µM. actives 0.68% (n = 130,000);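 active = inhibition above a set limit, placed 3 SD over the median of all compounds, cut at about 26% in these data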;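 note: 0% = nicotinamide-treated wells and 100% = cells grown without nicotinamide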
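Test system – modified budding yeast, DeaD strain · Compound – single dose 10 µM compound, 0.25% DMSO · Times – culture preincubation 4 h, compound exposure 48 h, both 30 °C · Detection – optical density (absorbance) at 615 nm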
BB579 growth dn: growth inhibitors of yeast BB579 in restrictive medium, primary screen, yeast lifespan-shortening project, S. cerevisiae; OD615, 48 h; actives 0.51% (n = 140,000); AID 804, 2007; inhibition, % at 10 µM;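 active = inhibition above a set limit, 3 SD over the mean compound inhibition, cut at about 44% in these data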
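System: DeaD yeast strain BB579; buffer or medium: CSMM-D dextrose restrictive medium; technique: OD at 615 nm; schedule: 4 h cell preincubation, 48 h compound exposure, 30 °C humidified; doses: single 10 µM dose; controls: amphotericin B 10 µg/mL, positive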
Measles CPE: compounds protecting cells from measles virus cytopathic effect, primary screen, measles RdRp inhibitor project, single point, MLSMR library, absorbance. Measles virus-infected cells, CPE protection. protection (pct of control), % at 4 µM. actives 1.5% (n = 140,000). AID 841, 2007; in the data active = protection mostly above about 24%, no sharp cut-off; inactive = mostly below about 26%
RAM network inh: inhibitors of the yeast RAM network, primary screen, dse1pr::URA3 reporter, 5-FOA selection; actives 1.8% (n = 190,000); AID 868, 2007; inhibition, % at 50 µM; S. cerevisiae dse1pr::URA3 reporter, 5-FOA growth OD615, 2 d; analog-sensitive cbk1-as2 kinase mutant strain;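 active = inhibition above a set limit, 3 SD over mean compound inhibition, cut at about 8.4% in these data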;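 note: 0% = DMSO-only wells with no growth and 100% = 10 µM 1-NA-PP1 full growth; inhibition rescues growth on 5-FOA so higher OD means more RAM inhibition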
sdo1 growth: growth rescue of sdo1-depleted yeast, primary screen, S. cerevisiae, bone marrow failure model; S. cerevisiae sdo1-depleted JHY4D growth rescue, OD600 30 h; hits give high values; pdr5 snq2 efflux-pump mutant strain; z-score at 10 µM; actives 0.21% (n = 140,000);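 active = z-score above 3 at both the 24 hr and the 30 hr optical density reads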;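 note: z-score against mean and SD of all compound wells on the same plate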
RAM efflux-def: 5-FOA growth of efflux-deficient control yeast, dose response, counter-screen for RAM network inhibitor project, S. cerevisiae, OD615; shares compounds with RAM network inh; S. cerevisiae efflux-deficient reporter strain, 5-FOA growth OD615, 2 days; max inhibition, %; 1,200 tested, under 10 active; call rule not given here;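 note: plate controls were vehicle for no effect and reference inhibitor for full effect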
Starred values were filed as active, the others as inactive; x = not tested or not shown. Compounds with a hit are over-represented: about 3.8% of the library has one in this group of screens.

SMILES	Yeast life ext	BB579 growth dn	Measles CPE	RAM network inh	sdo1 growth	RAM efflux-def
COc1ccc(O[C@H]2C=C[C@@H](c3ccccc3)O[C@@H]2COC(=O)CC/C(C)=N/OC[C@@H](O)COCc2ccco2)cc1	1	-29	7	7	-0.16	x
CCOC(=O)c1c(NC(=O)CSc2nncs2)sc(C)c1-c1ccccc1	2	-51	4	13*	-0.58	4
Cc1ccc(-c2cc3ncc(C#N)c(N)n3n2)cc1	x	x	x	4	x	x
Fc1ccc(C2CC(c3cccs3)=NN2c2ccccc2)cc1 (stereo not given)	x	x	x	12*	x	2
Cc1ncoc1C(=O)Nc1cccc(Cl)c1C	-11	-47	4	1	-0.21	x
CCC1(C)CC(CCNS(=O)(=O)c2ccc(C)cc2)(c2ccc(C)cc2)CCO1 (stereo not given)	-15	-53	10	16*	-0.17	4
CCCCc1ccc(-c2csc(/C(C#N)=C\c3ccco3)n2)cc1	4	-26	31	15*	-0.32	9
CCN(C(=O)CSC1=Nc2ccccc2C2CC=NN12)C1CCS(=O)(=O)C1 (stereo not given)	x	x	x	0	x	x
CSCCC(NS(=O)(=O)c1ccccc1F)C(=O)NC(C)c1ccccc1 (stereo not given)	x	x	x	1	x	x
CCOC(=O)CSc1nc(N)c(C#N)c(-c2cccs2)c1C#N	-11	-24	9	5	-0.33	x
COc1cc2ccccc2cc1C(=O)NCC(c1cccs1)N(C)C (stereo not given)	x	x	x	3	x	x
Nc1n[nH]c(N)c1N=Nc1ccc2c(c1)OCO2	x	x	x	0	x	x
CC(=O)Nc1ccc(S(=O)(=O)NCC2CCC(C(=O)NC(C)c3ccc4c(c3)OCCO4)CC2)cc1 (stereo not given)	x	x	x	2	x	x
COc1cccc(C(=O)Oc2ccccc2/C=C\C(=O)c2cc3ccccc3o2)c1	4	-34	24	16*	-0.96	8
COc1ccc(OC)c(NC(=O)CSCc2cnn(-c3ccccc3)c2-n2cccc2)c1	35	-48	5	16*	-0.61	3
Cn1c(N)c(C(=O)COC(=O)CCCOc2ccc(Cl)cc2Cl)c(=O)n(C)c1=O	x	x	x	6	x	x
O=C(/C=C/c1cccc([N+](=O)[O-])c1)NCCSCc1ccccc1Cl	-3	-33	5	12*	-1.7	2
COc1ccccc1NC(=O)C(Sc1ccccc1)c1ccccc1 (stereo not given)	1	-5	11	11*	-0.33	3
C=CCNC(=O)COc1c(C)ccc(C)c1C	x	x	x	-1	x	x
O=C(Nc1nc2ccc(SC(F)F)cc2s1)c1ccc(NS(=O)(=O)c2ccc(F)c(F)c2)cc1	0	-45	7	7	-1.8	x
Cc1ccc(NC(=O)C2CCCN2C(=O)Oc2ccccc2)c(C)c1 (stereo not given)	x	x	x	1	x	x
CCN(CC)S(=O)(=O)c1ccc(OC)c(NC(=O)CSc2cc(C)ccc2C)c1	5	-32	3	15*	-0.05	3
COc1ccc(Nc2nnc(SCC(=O)NC(=O)Nc3ccc4c(c3)OCCO4)s2)cc1	x	x	x	6	x	x
CCCCSc1nnc([C@H](CC(C)C)NC(=O)OC(C)(C)C)o1	-11	12	5	16*	-0.19	2
COc1ccccc1C(NC(=O)C1CCCCC1)c1c(O)ccc2ccccc12 (stereo not given)	-3	-1	18	12*	-0.95	5
SMILES	Yeast life ext	BB579 growth dn	Measles CPE	RAM network inh	sdo1 growth	RAM efflux-def
CCN(CC)S(=O)(=O)c1cccc(C(=O)c2c(C)cc3ccccn23)c1	12	-53	10	15*	-0.67	2
Fc1ccc(C2=NN(c3ccccc3)C(c3ccco3)C2)cc1 (stereo not given)	x	x	x	3	x	x
CCC(=O)NC(=S)NNC(=O)c1ccc(NC(=O)c2ccccc2)cc1	x	x	x	6	x	x
COc1cccc(CSc2nc3sc(C)c(C)c3c(=O)n2Cc2ccco2)c1	2	-27	1	16*	0.35	5
COc1cc(C(=S)N2CCOCC2)ccc1OC(=O)c1cc([N+](=O)[O-])c(C)c([N+](=O)[O-])c1	-3	-2	11	2	0.06	x
COc1ccc(C2CC(c3ccccc3)=NN2c2ccc(/C=N/NC(=O)c3ccncc3)cc2)cc1 (stereo not given)	-12	-46	5	13*	-1.3	6
CCCCNc1c(C(=O)OCC)c(=O)[nH]c2ccccc12	-4	-30	9	0	-0.38	x
COc1cc(CC(C#N)(CO)c2nc3ccccc3[nH]2)ccc1OC(F)F (stereo not given)	4	-30	15	3	0.33	x
C#CC[N+]1(CC#Cc2ccc(C)cc2)CCCCC1	2	-18	29	0	1.1	x
CC(/C=C/c1ccccc1)=N\NC(=O)Cn1nc(C)cc1C	3	-2	3	0	0.06	x
COC(=O)[C@@]1(Cc2ccc(OC)cc2)[C@H]2c3cc(C(=O)N4CCCC4)n(CCn4cc([N+](=O)[O-])nc4C)c3C[C@H]2CN1C(=O)c1ccccc1	6	-37	6	1	-0.23	x
CC(=O)c1cc(C(=O)c2ccccc2)sc1Nc1ccccc1	0	-27	3	12*	-1.6	3
O=c1c2ccccc2nc(SCc2cccc(F)c2)n1-c1cccc(S(=O)(=O)N2CCCC2)c1	8	-32	8	13*	-0.13	2
C/C(=N\NC(=O)C(=O)N/N=C(\C)c1cccc(O)c1)c1cccc(O)c1	x	x	x	3	x	x
Cn1ccnc1C(=O)c1ccc(S(=O)(=O)N2CCCC2)cc1	x	x	x	3	x	x
O=C(COC(=O)CC(c1ccccc1)c1ccccc1)NCc1ccc(Cl)cc1	4	-36	14	13*	-0.52	4
Cc1ccc(NC(=O)c2oc3ccc(S(=O)(=O)N4CCC5(CC4)OCCO5)cc3c2C)cc1C	14	-45	5	12*	-1.1	1
O=C(c1cnc(-c2ccc(Cl)cc2)s1)c1ccc(Cl)cc1Cl	-5	-40	1	15*	-0.04	3
CC(C)CNC(=O)c1c(N)n(/N=C/c2ccccn2)c2nc3ccccc3nc12	-8	-33	6	15*	-2	4
O=C(NCc1ccccn1)C(=O)Nc1nc(C23CC4CC(CC(C4)C2)C3)cs1	x	x	x	-1	x	x
O=C(NCCn1cc(SCc2ccccc2)c2ccccc21)c1ccccc1F	6	-28	3	15*	-0.52	2
CCOc1ccc(NC(=S)N(CC)Cc2ccccc2)cc1	x	x	x	0	x	x

Bioassay records deposited in PubChem by several laboratories.
